The source of these data is ChEMBL document CHEMBL1121366, “Synthesis and immunological activity of 5,6,6a,8,9,11a-hexahydronaphth[1',2':4,5]imidazo[2,1-b]thiazoles and 5,6,6a,9,10,11a-hexahydroanaphth[2',1':4,5]imidazo[2,1-b]thiazoles” (J Med Chem, 1980).

What is called LD50 is the dose at which mortality reaches 50%.

Data set [1] relates to Mus musculus. Briefly: Acute lethal dose was determined in mice upon intravenous administration. Type of data set: ADME, organism-based. The following applies: in vivo. The procedure, abridged:
(§1)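 Male mice, 8–10 weeks old, CDF1 (Balb/c × DBA/2Cr). Groups of six dosed once, either iv or sc. Three to five dose levels were chosen from 400, 300, 150, 80, 40, 20 and 10 mg/kg. LD50 was calculated by the Litchfield–Wilcoxon method. Vehicle was saline or saline with 1% Me2SO, depending on compound.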

Data set [2] deals with Mus musculus. Kind of data set: Tested for increase in foot-pad thickness (mm) by its effect on cellular immune response in mice against sheep red blood cells by DHR method in experiment 10 at dose 3 mg/kg. Type of data set: functional. In a few lines: (§2)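 Male ICR mice, 8-10 weeks old, groups of four, were sensitized with 1 × 10^8 SRBC in PBS into one hind footpad and dosed sc in the inguinal region, in saline or in saline with 1% Me2SO. Four days later the other footpad was challenged with 1 × 10^8 SRBC. Foot thickness was gauged just before and 24 h after challenge, and the increase was reported as mean of four ± SE.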

The test system of data set [3] is Mus musculus. Briefly: Effect on humoral immune response in mice against sheep red blood cells by the plaque-forming cell (PFC/10e 6 spleen cells) method in experiment 1 at dose 12 mg/kg. The class given is functional. The procedure, abridged: (§3)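 Male CDF1 (Balb/c × DBA/2Cr) mice, 8-10 weeks old, groups of four, were immunized iv with 1 × 10^8 SRBC in PBS. After 24 h they received a single sc inguinal dose in saline, or as a suspension in saline with 1% Me2SO. Spleens were taken 4 days later and hemolytic plaque-forming cells counted by Cunningham's method. Values are the mean of four mice ± SE, with a paired Student's t test against the control.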

Data set [4] deals with Mus musculus. Kind of data set: Effect on humoral immune response in mice against sheep red blood cells by the plaque-forming cell (PFC/10e 6 spleen cells) method in experiment 1 at dose 3 mg/kg. The class given is functional. In a few lines:
as §3

For data set [5], the system named is Mus musculus. Briefly: Tested for increase in foot-pad thickness (mm) by its effect on cellular immune response in mice against sheep red blood cells by the DHR method in experiment 10 at dose 3 mg/kg. The class given is functional. In a few lines:
as §2

Data set [6] has as its system Mus musculus. Briefly: Acute lethal dose was determined in mice upon subcutaneous administration. Particulars: in vivo, sc. The class given is ADME, organism-based. In a few lines:
as §1

The test system of data set [7] is Mus musculus. Kind of data set: Tested increase in foot-pad thickness (mm) by its effect on cellular immune response in mice against sheep red blood cells by the DHR method in experiment 16 at dose 3 mg/kg. The class given is functional. In a few lines: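 Male ICR mice, 8–10 weeks old, groups of four. Sensitized with SRBC (1 × 10^8) in PBS injected into one hind footpad; compound given sc in the inguinal region in saline or in saline with 1% Me2SO. Four days later the other hind footpad was challenged with SRBC (1 × 10^8). Dial gauge read just before and 24 h after challenge. Value is the mean increase ± SE.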

For data set [8], the system named is Mus musculus. Kind of data set: Tested for the immunological activity by its effect on humoral immune response in mice against sheep red blood cells (SRBC) by the plaque-forming cell (PFC/10e 6 spleen cells) method in experiment 7 at dose 3 mg/kg. Type of data set: functional. The procedure, abridged: as §3
The subject of data set [9] is Mus musculus. Briefly: Effect on humoral immune response in mice against sheep red blood cells by the plaque-forming cell (PFC/10e 6 spleen cells) method in experiment 2 at dose 12 mg/kg. The class given is functional. In a few lines:
(§4)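 Male ICR mice, 8-10 weeks old, groups of four, were immunized iv with 1 × 10^8 SRBC in PBS. After 24 h they received a single sc inguinal dose in saline, or as a suspension in saline with 1% Me2SO. Splenic hemolytic plaque-forming cells were counted 4 days later by Cunningham's method. Values are the mean of four ± SE, with a paired t test against the control.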

Data set [10] has as its system Mus musculus. Kind of data set: Tested for increase in foot-pad thickness (mm) by its effect on cellular immune response in mice against sheep red blood cells by DHR method in experiment 16 at dose 12 mg/kg. The class given is functional. The procedure, abridged: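 Male mice, 8–10 weeks old, ICR strain. Groups of four were sensitized with 1 × 10^8 SRBC in PBS into one hind footpad, with compound given sc in the inguinal region in saline or saline/1% Me2SO. Four days later, 1 × 10^8 SRBC were injected into the other hind footpad. Foot thickness was measured with a dial gauge just before and 24 h after this challenge, and the increase was taken as the difference. Values are the mean of four mice ± SE.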

For data set [11], the system named is Mus musculus. Briefly: Tested for increase in foot-pad thickness (mm) by its effect on cellular immune response in mice against sheep red blood cells by DHR method in experiment 11 at dose 12 mg/kg. The class given is functional. In a few lines: as §2
For data set [12], the system named is Mus musculus. Briefly: Effect on humoral immune response in mice against sheep red blood cells by the plaque-forming cell (PFC/10e 6 spleen cells) method in experiment 2 at dose 3 mg/kg. Type of data set: functional. In a few lines: as §4
The test system of data set [13] is Mus musculus. Briefly: Tested for the immunological activity by its effect on humoral immune response in mice against sheep red blood cells (SRBC) by the plaque-forming cell (PFC/10e 6 spleen cells) method in experiment 7 at dose 12 mg/kg. The class given is functional. In a few lines:
as §3

Turning to `c1ccc2c(c1)CCC1C2N=C2SCCN21` (stereo in doubt), the LD50 is 27 mg/kg in the data set with Mus musculus [1] and 116 mg/kg with Mus musculus [6]. The Increase in footpad thickness with Mus musculus [2] amounted to 0.44 mm; in the data set with Mus musculus [5] it was 0.42 mm. Further, the values for the PFC in the data set on Mus musculus [3] and in the data set with Mus musculus [4] were 860 and 1220, respectively.

Take `c1ccc2c(c1)CCC1N=C3SCCN3C21` (trans isomer): the LD50 in the data set with Mus musculus [1] is 26 mg/kg; with Mus musculus [6], 190 mg/kg. The Increase in footpad thickness in the data set on Mus musculus [7] amounted to 0.27 mm; in the data set with Mus musculus [10], 0.43 mm; with Mus musculus [11], 0.39 mm. In addition, the PFC with Mus musculus [8] is recorded as 1110; in the data set with Mus musculus [9], 2580; in the data set with Mus musculus [12], 2440; in the data set with Mus musculus [13], 960.
